Data: ChEMBL document CHEMBL3627671, “Novel derivatives of nitro-substituted salicylic acids: Synthesis, antimicrobial activity and cytotoxicity” (Bioorg Med Chem, 2015)
Values after ≈ are worked out from the molar mass of the structure shown.

Legend:
[1] = tested on: Mycobacterium tuberculosis; experiment: Antimycobacterial activity against Mycobacterium tuberculosis H37Rv 331/88 after 14 days; type: functional; details: H37Rv 331/88, 336 h
[2] = tested on: Mycobacterium tuberculosis; experiment: Antimycobacterial activity against Mycobacterium tuberculosis H37Rv 331/88 after 21 days; type: functional; details: H37Rv 331/88, 504 h
Mycobacterium avium [3] = experiment: Antimycobacterial activity against Mycobacterium avium 330/80 after 14 days; type: functional; details: 330/80, 336 h
Mycobacterium avium [4] = experiment: Antimycobacterial activity against Mycobacterium avium 330/80 after 21 days; type: functional; details: 330/80, 504 h
Mycobacterium kansasii [5] = experiment: Antimycobacterial activity against Mycobacterium kansasii 235/80 after 7 days; type: functional; details: 235/80, 168 h
Procedure, shortened: (§1)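 Šula's semisynthetic medium micromethod at 37 °C, read after 7, 14 and 21 days. The 1.0 McFarland suspension was diluted 10^-4. MIC determined. 6509/96 is a clinical isolate.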

Mycobacterium kansasii [6] = experiment: Antimycobacterial activity against Mycobacterium kansasii 235/80 after 14 days; type: functional; details: 235/80, 336 h; procedure, shortened: as §1
Mycobacterium kansasii [7] = experiment: Antimycobacterial activity against Mycobacterium kansasii 235/80 after 21 days; type: functional; details: 235/80, 504 h; procedure, shortened: as §1
Mycobacterium kansasii [8] = experiment: Antimycobacterial activity against Mycobacterium kansasii 6509/96 after 7 days; type: functional; details: 6509/96, 168 h; procedure, shortened: as §1
Mycobacterium kansasii [9] = experiment: Antimycobacterial activity against Mycobacterium kansasii 6509/96 after 14 days; type: functional; details: 6509/96, 336 h; procedure, shortened: as §1
Mycobacterium kansasii [10] = experiment: Antimycobacterial activity against Mycobacterium kansasii 6509/96 after 21 days; type: functional; details: 6509/96, 504 h; procedure, shortened: as §1
Staphylococcus aureus [11] = experiment: Antibacterial activity against Staphylococcus aureus CCM 4516/08 after 24 hrs by microdilution broth method; type: functional; details: CCM 4516/08, 24 h
Staphylococcus aureus [12] = experiment: Antibacterial activity against Staphylococcus aureus CCM 4516/08 after 48 hrs by microdilution broth method; type: functional; details: CCM 4516/08, 48 h
Staphylococcus aureus [13] = experiment: Antibacterial activity against methicillin-resistant Staphylococcus aureus H 5996/08 after 24 hrs by microdilution broth method; type: functional; details: H 5996/08, 24 h
Staphylococcus aureus [14] = experiment: Antibacterial activity against methicillin-resistant Staphylococcus aureus H 5996/08 after 48 hrs by microdilution broth method; type: functional; details: H 5996/08, 48 h
[15] = tested on: Staphylococcus epidermidis; experiment: Antibacterial activity against Staphylococcus epidermidis H 6966/08 after 24 hrs by microdilution broth method; type: functional; details: H 6966/08, 24 h
Procedure, shortened: (§2)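 Mueller-Hinton broth microdilution (modified M07-A07), pH 7.4 (±0.2). Compounds dissolved in DMSO, tested at final 500 to 0.49 µmol/L. Inoculum in sterile water matched to 0.5 McFarland. Incubated in the dark, humid atmosphere, 35 °C, read at 24 and 48 h visually and at 540 nm. MIC taken as ≥95% growth reduction (IC95) versus control.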

[16] = tested on: Staphylococcus epidermidis; experiment: Antibacterial activity against Staphylococcus epidermidis H 6966/08 after 48 hrs by microdilution broth method; type: functional; details: H 6966/08, 48 h; procedure, shortened: as §2
Enterococcus sp. [17] = experiment: Antibacterial activity against Enterococcus sp. J 14365/08 after 24 hrs by microdilution broth method; type: functional; details: J 14365/08, 24 h; procedure, shortened: as §2
Enterococcus sp. [18] = experiment: Antibacterial activity against Enterococcus sp. J 14365/08 after 48 hrs by microdilution broth method; type: functional; details: J 14365/08, 48 h; procedure, shortened: as §2
Escherichia coli [19] = experiment: Antibacterial activity against Escherichia coli CCM4517 after 24 hrs by microdilution broth method; type: functional; details: CCM4517, 24 h; procedure, shortened: as §2
Escherichia coli [20] = experiment: Antibacterial activity against Escherichia coli CCM4517 after 48 hrs by microdilution broth method; type: functional; details: CCM4517, 48 h; procedure, shortened: as §2
Klebsiella pneumoniae [21] = experiment: Antibacterial activity against Klebsiella pneumoniae D 11750/08 after 24 hrs by microdilution broth method; type: functional; details: D 11750/08, 24 h; procedure, shortened: as §2
Klebsiella pneumoniae [22] = experiment: Antibacterial activity against Klebsiella pneumoniae D 11750/08 after 48 hrs by microdilution broth method; type: functional; details: D 11750/08, 48 h; procedure, shortened: as §2
Klebsiella pneumoniae [23] = experiment: Antibacterial activity against ESBL-positive Klebsiella pneumoniae J 14368/08 after 24 hrs by microdilution broth method; type: functional; details: J 14368/08, 24 h; procedure, shortened: as §2
Klebsiella pneumoniae [24] = experiment: Antibacterial activity against ESBL-positive Klebsiella pneumoniae J 14368/08 after 48 hrs by microdilution broth method; type: functional; details: J 14368/08, 48 h; procedure, shortened: as §2
Pseudomonas aeruginosa [25] = experiment: Antibacterial activity against Pseudomonas aeruginosa CCM 1961 after 24 hrs by microdilution broth method; type: functional; details: CCM 1961, 24 h; procedure, shortened: as §2
Pseudomonas aeruginosa [26] = experiment: Antibacterial activity against Pseudomonas aeruginosa CCM 1961 after 48 hrs by microdilution broth method; type: functional; details: CCM 1961, 48 h; procedure, shortened: as §2
Candida albicans [27] = experiment: Antifungal activity against Candida albicans ATCC 44859 after 24 hrs by microdilution broth method; type: functional; details: ATCC 44859, 24 h
Procedure, shortened: (§3)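 CLSI M27-A3 broth microdilution in RPMI 1640 with glutamine, buffered to pH 7.0 with MOPS; DMSO diluent. Yeast inoculum 5 × 10^3 ± 0.2 CFU/mL. Moulds grown on Sabouraud agar 3–10 days before spore harvest, final inoculum 0.5-5 × 10^4 CFU/mL, checked in a Bürker chamber. Incubated dark, humid, 35 °C, read at 24 and 48 h visually and at 540 nm. MIC taken as ≥80% (yeasts) or ≥50% (filamentous) growth reduction versus control.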

Candida albicans [28] = experiment: Antifungal activity against Candida albicans ATCC 44859 after 48 hrs by microdilution broth method; type: functional; details: ATCC 44859, 48 h; procedure, shortened: as §3
Candida tropicalis [29] = experiment: Antifungal activity against Candida tropicalis 156 after 24 hrs by microdilution broth method; type: functional; details: Candida tropicalis, 156, 24 h; procedure, shortened: as §3
Candida tropicalis [30] = experiment: Antifungal activity against Candida tropicalis 156 after 48 hrs by microdilution broth method; type: functional; details: Candida tropicalis, 156, 48 h; procedure, shortened: as §3
Pichia kudriavzevii [31] = experiment: Antifungal activity against Candida krusei E28 after 24 hrs by microdilution broth method; type: functional; details: E28, 24 h; procedure, shortened: as §3
Pichia kudriavzevii [32] = experiment: Antifungal activity against Candida krusei E28 after 48 hrs by microdilution broth method; type: functional; details: E28, 48 h; procedure, shortened: as §3
Nakaseomyces glabratus [33] = experiment: Antifungal activity against Candida glabrata 20/I after 24 hrs by microdilution broth method; type: functional; procedure, shortened: as §3
Nakaseomyces glabratus [34] = experiment: Antifungal activity against Candida glabrata 20/I after 48 hrs by microdilution broth method; type: functional; procedure, shortened: as §3
Trichosporon asahii [35] = experiment: Antifungal activity against Trichosporon asahii 1188 after 24 hrs by microdilution broth method; type: functional; details: Trichosporon asahii, 1188, 24 h; procedure, shortened: as §3
Trichosporon asahii [36] = experiment: Antifungal activity against Trichosporon asahii 1188 after 48 hrs by microdilution broth method; type: functional; details: Trichosporon asahii, 1188, 48 h; procedure, shortened: as §3
Aspergillus fumigatus [37] = experiment: Antifungal activity against Aspergillus fumigatus 231 after 24 hrs by microdilution broth method; type: functional; details: Aspergillus fumigatus, 231, 24 h; procedure, shortened: as §3
Aspergillus fumigatus [38] = experiment: Antifungal activity against Aspergillus fumigatus 231 after 48 hrs by microdilution broth method; type: functional; details: Aspergillus fumigatus, 231, 48 h; procedure, shortened: as §3
Lichtheimia corymbifera [39] = experiment: Antifungal activity against Absidia corymbifera 272 after 24 hrs by microdilution broth method; type: functional; details: Lichtheimia corymbifera, 272, 24 h; procedure, shortened: as §3
Lichtheimia corymbifera [40] = experiment: Antifungal activity against Absidia corymbifera 272 after 48 hrs by microdilution broth method; type: functional; details: Lichtheimia corymbifera, 272, 48 h; procedure, shortened: as §3
[41] = tested on: Trichophyton mentagrophytes; experiment: Antifungal activity against Trichophyton mentagrophytes 445 after 24 hrs by microdilution broth method; type: functional; details: Trichophyton mentagrophytes, 445, 24 h
[42] = tested on: Trichophyton mentagrophytes; experiment: Antifungal activity against Trichophyton mentagrophytes 445 after 48 hrs by microdilution broth method; type: functional; details: Trichophyton mentagrophytes, 445, 48 h
HepG2 = experiment: Cytotoxicity against human HepG2 cells after 24 hrs […]; type: cell-based; details: HepG2, 24 h
[43] = Selectivity index, ratio of CI50 for human HepG2 cells to MIC100 for Mycobacterium tuberculosis H37Rv 331/88

Q: For `O=C(Nc1ccc(C(F)(F)F)cc1)c1cc([N+](=O)[O-])ccc1O`, which MIC [1] is on record?
A: The MIC was 8 µM (≈ 2.61 µg/mL).

Q: What about the MIC [2] of the same compound?
A: The MIC was 8 µM (≈ 2.61 µg/mL).

Q: And the MIC (Mycobacterium avium [3])?
A: The MIC was 62.5 µM (≈ 20.4 µg/mL).

Q: What about the MIC (Mycobacterium avium [4]) of the same compound?
A: The MIC was 62.5 µM (≈ 20.4 µg/mL).

Q: What about the MIC (Mycobacterium kansasii [5]) of the same compound?
A: Its MIC is 8 µM (≈ 2.61 µg/mL).

Q: What about the MIC (Mycobacterium kansasii [6]) of the same compound?
A: The MIC was 16 µM (≈ 5.22 µg/mL).

Q: And the MIC (Mycobacterium kansasii [7])?
A: The MIC was 32 µM (≈ 10.4 µg/mL).

Q: What about the MIC (Mycobacterium kansasii [8]) of the same compound?
A: The MIC was 16 µM (≈ 5.22 µg/mL).

Q: What about the MIC (Mycobacterium kansasii [9]) of the same compound?
A: The MIC was 32 µM (≈ 10.4 µg/mL).

Q: And the MIC (Mycobacterium kansasii [10])?
A: Its MIC is 32 µM (≈ 10.4 µg/mL).

Q: What about the MIC (Staphylococcus aureus [11]) of the same compound?
A: The MIC was 31.2 µM (≈ 10.2 µg/mL).

Q: What about the MIC (Staphylococcus aureus [12]) of the same compound?
A: Its MIC is 31.2 µM (≈ 10.2 µg/mL).

Q: And the MIC (Staphylococcus aureus [13])?
A: The MIC was 31.2 µM (≈ 10.2 µg/mL).

Q: And the MIC (Staphylococcus aureus [14])?
A: Its MIC is 31.2 µM (≈ 10.2 µg/mL).

Q: What about the MIC [15] of the same compound?
A: The MIC was 15.6 µM (≈ 5.1 µg/mL).

Q: And the MIC [16]?
A: Its MIC is 15.6 µM (≈ 5.1 µg/mL).

Q: And the MIC (Enterococcus sp. [17])?
A: The MIC was greater than 500 µM.

Q: And the MIC (Enterococcus sp. [18])?
A: The MIC was greater than 500 µM.

Q: What about the MIC (Escherichia coli [19]) of the same compound?
A: Its MIC is greater than 500 µM.

Q: What about the MIC (Escherichia coli [20]) of the same compound?
A: Its MIC is greater than 500 µM.

Q: What about the MIC (Klebsiella pneumoniae [21]) of the same compound?
A: Its MIC is greater than 500 µM.

Q: And the MIC (Klebsiella pneumoniae [22])?
A: Its MIC is greater than 500 µM.

Q: What about the MIC (Klebsiella pneumoniae [23]) of the same compound?
A: The MIC was greater than 500 µM.

Q: What about the MIC (Klebsiella pneumoniae [24]) of the same compound?
A: The MIC was greater than 500 µM.

Q: And the MIC (Pseudomonas aeruginosa [25])?
A: Its MIC is greater than 500 µM.

Q: And the MIC (Pseudomonas aeruginosa [26])?
A: Its MIC is greater than 500 µM.

Q: What about the MIC (Candida albicans [27]) of the same compound?
A: Its MIC is greater than 500 µM.

Q: And the MIC (Candida albicans [28])?
A: The MIC was greater than 500 µM.

Q: And the MIC (Candida tropicalis [29])?
A: Its MIC is greater than 500 µM.

Q: What about the MIC (Candida tropicalis [30]) of the same compound?
A: The MIC was greater than 500 µM.

Q: What about the MIC (Pichia kudriavzevii [31]) of the same compound?
A: The MIC was greater than 500 µM.

Q: What about the MIC (Pichia kudriavzevii [32]) of the same compound?
A: The MIC was greater than 500 µM.

Q: And the MIC (Nakaseomyces glabratus [33])?
A: Its MIC is greater than 500 µM.

Q: And the MIC (Nakaseomyces glabratus [34])?
A: Its MIC is greater than 500 µM.

Q: What about the MIC (Trichosporon asahii [35]) of the same compound?
A: Its MIC is 500 µM (≈ 163 µg/mL).

Q: And the MIC (Trichosporon asahii [36])?
A: The MIC was 500 µM (≈ 163 µg/mL).

Q: And the MIC (Aspergillus fumigatus [37])?
A: Its MIC is 500 µM (≈ 163 µg/mL).

Q: What about the MIC (Aspergillus fumigatus [38]) of the same compound?
A: Its MIC is 500 µM (≈ 163 µg/mL).

Q: And the MIC (Lichtheimia corymbifera [39])?
A: Its MIC is 500 µM (≈ 163 µg/mL).

Q: What about the MIC (Lichtheimia corymbifera [40]) of the same compound?
A: Its MIC is 500 µM (≈ 163 µg/mL).

Q: What about the MIC [41] of the same compound?
A: Its MIC is 500 µM (≈ 163 µg/mL).

Q: And the MIC [42]?
A: The MIC was 500 µM (≈ 163 µg/mL).

Q: And the IC50 (HepG2)?
A: The IC50 was 3.5 µM.

Q: What about the “Selectivity Index” value [43] of the same compound?
A: Its value is 0.438.
